Results of several laboratories.
Each line is one published result; the experiments were not run side by side.
ADRA1D: Alpha-1D adrenergic receptor (ADRA1D, Homo sapiens, UniProt P25100)
SIGMAR1: Sigma non-opioid intracellular receptor 1 (SIGMAR1, Cavia porcellus, UniProt Q60492)
Prostate-specific antigen: Prostate-specific antigen (Homo sapiens, UniProt P07288)
ADRA2B: Alpha-2B adrenergic receptor (ADRA2B, Homo sapiens, UniProt P18089)
TMEM97: Sigma intracellular receptor 2 (TMEM97, Homo sapiens, UniProt Q5BJF2)
CASP7: Caspase-7 (CASP7, Homo sapiens, UniProt P55210)

| Structure (SMILES) | target | test | setting | Ki [nM] |
| --- | --- | --- | --- | --- |
| O=C1c2ccccc2CCN1CCCCN1CCN(c2ccccn2)CC1 | ADRA1D | ligand displacement, radioligand | – | 467 |
| CCOC(=O)[C@@]12C[C@@H]1[C@@H](n1cnc3c(NC)nc(C#Cc4ccc(Cl)s4)cc31)[C@H](O)[C@@H]2O | SIGMAR1 | ligand displacement, radioligand | – | 1040 |
| CCCC[C@H](NC(=O)[C@H](CCC(N)=O)NC(=O)[C@H](CO)NC(=O)[C@H](Cc1ccccc1)NC(=O)CCCCCNC(=O)c1ccc(I)cc1)C(=O)N[C@@H](CCCBr)B(O)O | Prostate-specific antigen | enzyme activity, inhibitor, fluorescence | pH 7.8 | 64.4 |
| CCCCN1CCC(COC(=O)c2ccc(N)c(OCF)c2)CC1 | ADRA2B | cell-free assay, radioligand | – | > 10000 |
| COc1ccccc1N1CCN(CCCCN2CCc3ccccc3C2=O)CC1 | ADRA1D | ligand displacement, radioligand | – | 14.2 |
| CC(C)(C)Oc1cc(CCC(C)(C)N2Cc3ccc(S(C)(=O)=O)cc3C2)ccc1O | TMEM97 | ligand displacement, radioligand | cell membranes | 8.5 |
| OCCCN1CC[C@@H]2C[C@H]1c1cc(-c3ccc(C(F)(F)F)cc3)ccc12 | TMEM97 | ligand displacement, radioligand | – | 17 |
| CCCC[C@H](NC(=O)[C@H](CCC(N)=O)NC(=O)[C@H](CO)NC(=O)C[C@@H](Cc1ccc2ccccc2c1)NC(=O)CCCCCN)C(=O)N[C@@H](CCCBr)B(O)O | Prostate-specific antigen | enzyme activity, inhibitor, fluorescence | pH 7.8 | 102 |
| C#CCNCCCN1CCN(CCCNC(=O)c2ccc(C(=O)c3ccc([N+](=O)[O-])cc3)cc2)CC1 | TMEM97 | ligand displacement, radioligand | cell membranes | 60.1 |
| O=C(NCCN1CCCCC1)c1ccc(O)c(Br)c1 | SIGMAR1 | ligand displacement, radioligand | cell membranes | > 10000 |
| O=c1c(O)c(-c2ccc(O)c(O)c2)oc2cc(O)cc(O)c12 | CASP7 | enzyme activity, inhibitor, fluorescence | – | > 300000 |
| C#CCNCc1ccc(C(=O)c2ccc([N+](=O)[O-])cc2)cc1 | TMEM97 | ligand displacement, radioligand | cell membranes | > 10000 |
| CCCC[C@H](NC(=O)[C@H](CCC(N)=O)NC(=O)[C@H](CO)NC(=O)[C@H](Cc1ccccc1)NC(=O)CCCCCN)C(=O)N[C@@H](Cc1ccccc1)B(O)O | Prostate-specific antigen | enzyme activity, inhibitor, fluorescence | pH 7.8 | 61.5 |
| C[C@@H]1O[C@H](CNS(=O)(=O)c2ccc(CCn3cc(CCN4CCN(c5cc6c(cc5F)c(=O)c(C(=O)O)cn6C5CC5)CC4)nn3)s2)[C@@H](O)[C@H](O)[C@@H]1O | Fucose-binding lectin PA-IIL (lecB, Pseudomonas aeruginosa, UniProt Q9HYN5) | ligand displacement, FP | – | 890 |
| CCCC[C@H](NC(=O)[C@H](CCC(N)=O)NC(=O)[C@H](CO)NC(=O)CCCCCN)C(=O)N[C@@H](CCCBr)B(O)O | Prostate-specific antigen | enzyme activity, inhibitor, fluorescence | pH 7.8 | 302 |
| CCCn1nc(C(=O)N2CCCCC2)c2c1CCC(N1CCC(c3ccncc3)CC1)C2 (stereo not drawn) | TMEM97 | ligand displacement, radioligand | – | 16 |
| COc1ccc(CO[C@H]2CCCN(Cc3cccc(C)c3)C2)cc1F | TMEM97 | ligand displacement, radioligand | cell membranes | 40 |
| CCCNc1nc2ccccc2n1Cc1ccc(Cl)cc1 | ADRA2B | ligand displacement, radioligand | – | 677 |
| COc1cc2c(cc1OC)CN(CCCNC(=O)c1ccc(C(=O)c3ccc([N+](=O)[O-])cc3)cc1)CC2 | TMEM97 | ligand displacement, radioligand | cell membranes | 1200 |
| CCCC[C@H](NC(=O)[C@H](CCC(N)=O)NC(=O)[C@H](CO)NC(=O)[C@H](C)NC(=O)CCCCCN)C(=O)N[C@@H](CCCBr)B(O)O | Prostate-specific antigen | enzyme activity, inhibitor, fluorescence | pH 7.8 | 52.1 |
| O=C(NCCN1CCCCC1)c1cc(Br)ccc1O | SIGMAR1 | ligand displacement, radioligand | cell membranes | > 10000 |
| C#CCN(CCCN1CCN(C2CCCCC2)CC1)c1ccc(C(=O)c2ccccc2)cc1 | TMEM97 | ligand displacement, radioligand | cell membranes | 77.7 |
| O=c1c(O)c(-c2ccc(O)cc2)oc2cc(O)cc(O)c12 | CASP7 | enzyme activity, inhibitor, fluorescence | – | > 300000 |
| CN(Cc1ccc(NC(=O)C2=Cc3cc(-c4ccc(OCCCF)cc4)ccc3CCC2)cc1)C1CCOCC1 | ADRA2B | ligand displacement, radioligand | – | 1200 |
| O=C(c1ccc(CNCCCN2CCN(C3CCCCC3)CC2)cc1)c1ccc([N+](=O)[O-])cc1 | TMEM97 | ligand displacement, radioligand | cell membranes | 33 |
| CNC(=O)[C@@]12C[C@@H]1[C@@H](n1cnc3c(NC)nc(C#Cc4ccccc4)nc31)[C@H](O)[C@@H]2O | SIGMAR1 | ligand displacement, radioligand | – | 7110 |
| CN(Cc1ccc(NC(=O)C2=Cc3cc(-c4ccc(OCCCCCF)cc4)ccc3CCC2)cc1)C1CCOCC1 | ADRA2B | ligand displacement, radioligand | – | 6810 |
| CCCn1nc(C(=O)N2CCCCC2)c2c1CCC(Nc1ccc(N3CCCCC3)cc1)C2 (stereo not drawn) | TMEM97 | ligand displacement, radioligand | – | 787 |
| CCCC[C@H](NC(=O)[C@H](CCC(N)=O)NC(=O)[C@H](CO)NC(=O)[C@H](C)NC(=O)CCCCCN)C(=O)N[C@@H](Cc1ccccc1)B(O)O | Prostate-specific antigen | enzyme activity, inhibitor, fluorescence | pH 7.8 | 310 |
| Cc1cc(Oc2nccc3c2ccn3C)ccc1-c1c(C)c(=O)[nH]c(=O)n1C | Muscarinic acetylcholine receptor M3 (CHRM3, Homo sapiens, UniProt P20309) | ligand displacement, radioligand | – | 4200 |
